Reference: ChEMBL document CHEMBL1764971, “7-azabicyclo[2.2.1]heptane as a structural motif to block mutagenicity of nitrosamines” (Bioorg Med Chem, 2011)

Legend:
Salmonella typhimurium [1] = assay: Mutagenic activity in Salmonella Typhimurium TA98 assessed as number of revertants after 44 hrs by Ames test in presence of rat liver S9 fraction; type: toxicity, organism-based; conditions: salmonella enterica subsp. enterica serovar typhimurium, s9, 44 h
Outline: (§1)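 Pre-incubation Ames method. Compound at 0.03, 0.06, 0.13, 0.25 or 0.5 mg in DMSO, mixed with 0.5 mL rat liver S9 mix (P450s plus NADPH-regenerating system) and 0.1 mL tester-strain culture. Shaken 30 min at 37 °C, then top agar added and poured onto minimal-glucose agar. Revertant colonies counted after 44 h at 37 °C. Duplicate plates, experiments repeated at least twice; mean of duplicates.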

Salmonella typhimurium [2] = assay: Mutagenic activity in Salmonella Typhimurium TA100 assessed as number of revertants after 44 hrs by Ames test in presence of rat liver S9 fraction; type: toxicity, organism-based; conditions: salmonella enterica subsp. enterica serovar typhimurium, s9, 44 h; outline: as §1
Salmonella typhimurium [3] = assay: Mutagenic activity in Salmonella Typhimurium TA98 assessed as number of revertants after 44 hrs by Ames test; type: toxicity, organism-based; conditions: salmonella enterica subsp. enterica serovar typhimurium
Outline: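 Pre-incubation Ames method without metabolic activation. Compound at 0.03, 0.06, 0.13, 0.25 or 0.5 mg in DMSO, mixed with 0.5 mL 0.1 M sodium phosphate buffer (pH 7.4) and 0.1 mL tester-strain culture. Shaken 30 min at 37 °C, then plated in top agar on minimal-glucose agar. Colonies counted after 44 h at 37 °C. Duplicate plates, at least two experiments; mean of duplicates.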

Salmonella typhimurium [4] = assay: Cytotoxicity against Salmonella Typhimurium TA98 in presence of rat liver S9 fraction; type: organism-based; conditions: salmonella enterica subsp. enterica serovar typhimurium
Salmonella typhimurium [5] = assay: Cytotoxicity against Salmonella Typhimurium TA98; type: organism-based; conditions: salmonella enterica subsp. enterica serovar typhimurium

Structure (SMILES) | Activity (Salmonella typhimurium [1]) | Activity (Salmonella typhimurium [2]) | Activity (Salmonella typhimurium [3]) | Activity (Salmonella typhimurium [4]) | Activity (Salmonella typhimurium [5])
CCOC(=O)CCN1C(=O)C2C(C1=O)C1c3ccccc3C2N1N=O (stereo unspecified) | Non-toxic | Non-toxic | Non-toxic | – | –
COC(=O)C1C(C(=O)OC)C2c3ccccc3C1N2N=O (stereo unspecified) | Non-toxic | Non-toxic | Non-toxic | – | –
O=NN1C2c3ccccc3C1C1C(=O)N(c3ccccc3)C(=O)C12 (stereo unspecified) | Non-toxic | Non-toxic | Non-toxic | Non-toxic | Toxic
O=NN1C2c3ccccc3C1C(C(F)(F)F)C2C(F)(F)F (stereo unspecified) | Non-toxic | Non-toxic | Non-toxic | – | –
COC(=O)C1CC2c3ccccc3C1N2N=O (stereo unspecified) | Non-toxic | Non-toxic | Non-toxic | – | –
O=NN1C2CCC1c1ccccc12 | Non-toxic | Non-toxic | Non-toxic | – | –
COc1cc2c(cc1OC)C1CCC2N1N=O | Toxic | Toxic | Toxic | – | –
O=NN1C2CCC1c1cc([N+](=O)[O-])ccc12 (stereo unspecified) | Non-toxic | Non-toxic | Non-toxic | – | –
O=NN1C2C=CC1c1cc([N+](=O)[O-])ccc12 (stereo unspecified) | Toxic | Toxic | Toxic | – | –
O=NN1C2CC(O)C1c1ccc([N+](=O)[O-])cc12 (stereo unspecified) | Toxic | Toxic | Toxic | – | –
O=NN1C2CC(O)C1c1ccccc12 (stereo unspecified) | Non-toxic | Non-toxic | Non-toxic | – | –
O=NN1C2CCC1CC2 | Non-toxic | Non-toxic | Non-toxic | – | –
COC(=O)C1C(C(=O)OC)C2CCC1N2N=O (stereo unspecified) | Non-toxic | Non-toxic | Non-toxic | – | –
COCC12CCC(C(C(=O)OC)C1)N2N=O (stereo unspecified) | Non-toxic | Non-toxic | Non-toxic | – | –
COC(=O)C1CC2(COCc3ccccc3)CCC1N2N=O (stereo unspecified) | Non-toxic | Non-toxic | Non-toxic | – | –
O=NN1Cc2ccccc2C1 | Toxic | Toxic | Non-toxic | – | –
CN1C(=O)[C@@H]2C3c4ccccc4C([C@@H]2C1=O)N3N=O | Non-toxic | Non-toxic | Non-toxic | – | –
O=NN1CCCC1 | Toxic | Toxic | Non-toxic | – | –
